pIC50: −log10 of the molar value. Active and inactive are the calls of the source. The rule behind the calls is not given here.
Tests used:
[1] = Cytotoxicity against Chinese hamster V79 cells expressing wild type BRCA2 assessed as growth inhibition; assay type: cell-based, Cricetulus griseus
In short: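 V79 (wild-type Chinese hamster lung fibroblasts) grown in RPMI-1640 with 10% FBS, 37 °C, 5% CO2. Six concentrations per test. CC50 is the concentration reducing proliferation and growth by 50%, calculated by Logit method from at least three independent tests.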

[2] = Cytotoxicity against Chinese hamster BRCA2-deficient VC8 cells assessed as growth inhibition; assay type: cell-based; conditions: Cricetulus griseus, V-C8
In short: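 V-C8 (BRCA2-deficient Chinese hamster lung fibroblasts) grown in F12 with 10% FBS, 37 °C, 5% CO2. Six concentrations per test. CC50 is the concentration reducing proliferation and growth by 50%, calculated by Logit method from at least three independent tests.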

[3] = target: Poly [ADP-ribose] polymerase 1 (Homo sapiens, UniProt P09874); experiment: Inhibition of human recombinant PARP1 after 1 hr by ELISA
[4] = test system: SK-OV-3; experiment: Potentiation of temozolomide-induced cytotoxicity in human SKOV3 cells assessed as reduction in temozolomide IC50 at 1 uM after 7 days by sulforhodamine B assay; assay type: functional
In short: (§1)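 SKOV3 cells in DMEM with 10% FBS were given gradient concentrations of temozolomide, alone or with compound at 0.5 or 1.0 µM, for 7 days. Cytotoxicity read by sulforhodamine B. Temozolomide IC50 reported as mean ± SD, n=3.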

[5] = Ratio of CC50 for Chinese hamster BRCA2-deficient VC8 cells to IC50 for human recombinant PARP1
[6] = test system: SK-OV-3; experiment: Potentiation of temozolomide-induced cytotoxicity in human SKOV3 cells assessed as reduction in temozolomide IC50 at 0.5 uM after 7 days by sulforhodamine B assay; assay type: functional; in short: as §1
[7] = target: Poly [ADP-ribose] polymerase 1 (Cricetulus griseus) (UniProt Q9R152); experiment: Inhibition of PARP1 in Chinese hamster BRCA2-deficient VC8 cells assessed as impairment of cell cycle progression at 0.5 uM after 24 hrs by propidium iodide staining-based FACS flow cytometric analysis
In short: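 BRCA2-deficient V-C8 cells treated with compound at 0.5 µM, 37 °C, 24 h. Cells then harvested, fixed and stained with 10 µg/mL propidium iodide. Cell-cycle distribution read by flow cytometry, at least 10,000 events per sample.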

[8] = target: PARP 1, 2 and 3 (Homo sapiens, UniProt P09874+Q9Y6F1+Q9UGN5); experiment: Inhibition of PARP1/PARP2 in human SKOV3 cells assessed as reduction in H2O2-induced PARylation incubated for 4 hrs prior to H2O2 treatment; assay type: cell-based; conditions: sk-ov-3
[9] = target: hERG (KCNH2) (Homo sapiens, UniProt Q12809); experiment: Inhibition of human ERG at 5 uM relative to control
[10] = (§2) Oral bioavailability in rat at 20 mg/kg; assay type: ADME, organism-based; conditions: in vivo
In short: (§3)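 Rat oral PK, 20 mg/kg po. Vehicle DMSO, Tween 80, normal saline. Cmax, Tmax, AUC0-∞ and oral bioavailability F taken from plasma concentration-time curves. Values are the average of three runs.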

[11] = (§4) AUC (0 to infinity) in rat at 20 mg/kg, po; assay type: ADME, organism-based, Plasma; parameters: time infinity, dose 20 mg/kg, route oral; conditions: plasma; in short: as §3
[12] = Tmax in rat at 20 mg/kg, po; assay type: ADME, organism-based; parameters: dose 20 mg/kg, route oral; conditions: in vivo; in short: as §3
[13] = Cmax in rat at 20 mg/kg, po; assay type: ADME, organism-based; parameters: dose 20 mg/kg, route oral; conditions: in vivo; in short: as §3
[14] = Half life in rat at 10 mg/kg, iv; assay type: ADME, organism-based; parameters: dose 10 mg/kg, route intravenous; conditions: in vivo
In short: (§5)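 Rat intravenous PK, 10 mg/kg iv. Vehicle DMSO, Tween 80, normal saline. Clearance, Vss and half-life derived from plasma concentration-time data. Values are the average of three runs.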

[15] = Volume of distribution at steady state in rat at 10 mg/kg, iv; assay type: ADME, organism-based; parameters: dose 10 mg/kg, route intravenous; conditions: in vivo, read-out: Vdss; in short: as §5
[16] = (§6) Clearance in rat at 10 mg/kg, iv; assay type: ADME, organism-based; parameters: dose 10 mg/kg, route intravenous; conditions: in vivo; in short: as §5
[17] = Ratio of AZD2281 CC50 to compound CC50 for human BRCA1-deficient MDA-MB-436 cells; assay type: ADME
[18] = Cytotoxicity against human BRCA1-deficient MDA-MB-436 cells assessed as growth inhibition; assay type: cell-based
In short: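 Proliferation assay in BRCA1-mutant human breast cancer MDA-MB-436 cells. Six concentrations per test. CC50 calculated by Logit method from at least three independent tests.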

[19] = Ratio of AZD2281 CC50 to compound CC50 for Chinese hamster BRCA2-deficient VC8 cells; assay type: ADME, cell-based, Cricetulus griseus
[20] = test system: Rattus norvegicus; experiment: as §2; assay type: ADME, organism-based; conditions: in vivo; in short: as §3
[21] = test system: Rattus norvegicus; experiment: as §4; assay type: ADME, organism-based, Plasma; parameters: time infinity, dose 20 mg/kg, route oral; conditions: in vivo; in short: as §3
[22] = test system: Rattus norvegicus; experiment: as §6; assay type: ADME, organism-based; parameters: dose 10 mg/kg, route intravenous; conditions: in vivo; in short: as §5

Poly [ADP-ribose] polymerase 1, sequence (P09874 whole entry): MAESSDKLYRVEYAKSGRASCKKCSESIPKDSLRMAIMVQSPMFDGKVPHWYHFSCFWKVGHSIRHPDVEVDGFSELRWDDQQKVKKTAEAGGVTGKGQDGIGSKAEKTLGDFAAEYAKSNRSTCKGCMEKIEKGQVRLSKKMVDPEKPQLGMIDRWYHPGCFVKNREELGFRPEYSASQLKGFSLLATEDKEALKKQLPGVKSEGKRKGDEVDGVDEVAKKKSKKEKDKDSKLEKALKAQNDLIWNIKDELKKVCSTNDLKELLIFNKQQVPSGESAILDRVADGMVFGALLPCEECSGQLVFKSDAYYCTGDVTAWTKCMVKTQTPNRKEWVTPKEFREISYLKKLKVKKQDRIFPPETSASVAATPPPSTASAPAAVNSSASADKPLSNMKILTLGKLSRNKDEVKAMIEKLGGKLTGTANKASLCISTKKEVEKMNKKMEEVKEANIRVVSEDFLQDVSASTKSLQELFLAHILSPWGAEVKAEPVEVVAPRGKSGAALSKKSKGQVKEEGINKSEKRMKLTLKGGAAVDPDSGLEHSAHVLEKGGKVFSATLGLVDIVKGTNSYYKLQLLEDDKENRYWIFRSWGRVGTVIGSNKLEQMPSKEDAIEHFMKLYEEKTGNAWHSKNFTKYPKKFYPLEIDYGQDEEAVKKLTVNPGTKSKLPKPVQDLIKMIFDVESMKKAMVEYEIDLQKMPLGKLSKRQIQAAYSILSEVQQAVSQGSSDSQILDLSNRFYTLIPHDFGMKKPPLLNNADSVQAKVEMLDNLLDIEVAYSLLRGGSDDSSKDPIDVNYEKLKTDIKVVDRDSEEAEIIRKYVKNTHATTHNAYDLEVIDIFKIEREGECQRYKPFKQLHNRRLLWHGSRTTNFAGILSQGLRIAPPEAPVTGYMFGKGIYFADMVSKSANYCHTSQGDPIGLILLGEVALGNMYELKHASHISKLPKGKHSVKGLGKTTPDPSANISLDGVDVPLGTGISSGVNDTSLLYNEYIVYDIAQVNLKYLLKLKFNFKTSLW
Poly [ADP-ribose] polymerase 1 (Cricetulus griseus), sequence (Q9R152 whole entry): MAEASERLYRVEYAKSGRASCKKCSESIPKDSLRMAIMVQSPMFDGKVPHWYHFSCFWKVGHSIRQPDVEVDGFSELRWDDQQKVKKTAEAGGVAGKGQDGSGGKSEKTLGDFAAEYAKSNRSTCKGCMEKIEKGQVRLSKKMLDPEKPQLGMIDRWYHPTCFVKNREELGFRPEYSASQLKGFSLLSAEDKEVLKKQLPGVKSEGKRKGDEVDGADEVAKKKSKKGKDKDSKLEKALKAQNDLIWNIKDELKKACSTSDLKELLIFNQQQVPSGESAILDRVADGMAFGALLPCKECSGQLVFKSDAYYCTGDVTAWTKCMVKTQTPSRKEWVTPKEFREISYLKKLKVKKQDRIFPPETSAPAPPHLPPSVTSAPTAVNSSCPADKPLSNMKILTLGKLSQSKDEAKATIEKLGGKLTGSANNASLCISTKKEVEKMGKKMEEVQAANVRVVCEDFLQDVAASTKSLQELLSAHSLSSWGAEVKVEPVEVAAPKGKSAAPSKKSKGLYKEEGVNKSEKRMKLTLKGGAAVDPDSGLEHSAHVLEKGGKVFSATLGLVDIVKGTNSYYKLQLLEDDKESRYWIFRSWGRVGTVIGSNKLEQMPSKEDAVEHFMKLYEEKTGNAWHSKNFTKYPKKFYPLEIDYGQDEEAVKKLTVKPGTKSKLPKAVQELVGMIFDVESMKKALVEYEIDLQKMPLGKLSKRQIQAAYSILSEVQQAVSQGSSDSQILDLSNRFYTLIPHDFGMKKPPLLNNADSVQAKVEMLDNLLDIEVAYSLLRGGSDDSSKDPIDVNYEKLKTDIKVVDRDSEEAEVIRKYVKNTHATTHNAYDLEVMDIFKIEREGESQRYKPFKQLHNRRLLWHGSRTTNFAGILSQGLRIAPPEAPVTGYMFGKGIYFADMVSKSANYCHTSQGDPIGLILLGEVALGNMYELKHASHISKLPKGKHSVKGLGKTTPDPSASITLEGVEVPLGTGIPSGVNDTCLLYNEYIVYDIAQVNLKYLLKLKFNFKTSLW
hERG (KCNH2), sequence (Q12809 whole entry): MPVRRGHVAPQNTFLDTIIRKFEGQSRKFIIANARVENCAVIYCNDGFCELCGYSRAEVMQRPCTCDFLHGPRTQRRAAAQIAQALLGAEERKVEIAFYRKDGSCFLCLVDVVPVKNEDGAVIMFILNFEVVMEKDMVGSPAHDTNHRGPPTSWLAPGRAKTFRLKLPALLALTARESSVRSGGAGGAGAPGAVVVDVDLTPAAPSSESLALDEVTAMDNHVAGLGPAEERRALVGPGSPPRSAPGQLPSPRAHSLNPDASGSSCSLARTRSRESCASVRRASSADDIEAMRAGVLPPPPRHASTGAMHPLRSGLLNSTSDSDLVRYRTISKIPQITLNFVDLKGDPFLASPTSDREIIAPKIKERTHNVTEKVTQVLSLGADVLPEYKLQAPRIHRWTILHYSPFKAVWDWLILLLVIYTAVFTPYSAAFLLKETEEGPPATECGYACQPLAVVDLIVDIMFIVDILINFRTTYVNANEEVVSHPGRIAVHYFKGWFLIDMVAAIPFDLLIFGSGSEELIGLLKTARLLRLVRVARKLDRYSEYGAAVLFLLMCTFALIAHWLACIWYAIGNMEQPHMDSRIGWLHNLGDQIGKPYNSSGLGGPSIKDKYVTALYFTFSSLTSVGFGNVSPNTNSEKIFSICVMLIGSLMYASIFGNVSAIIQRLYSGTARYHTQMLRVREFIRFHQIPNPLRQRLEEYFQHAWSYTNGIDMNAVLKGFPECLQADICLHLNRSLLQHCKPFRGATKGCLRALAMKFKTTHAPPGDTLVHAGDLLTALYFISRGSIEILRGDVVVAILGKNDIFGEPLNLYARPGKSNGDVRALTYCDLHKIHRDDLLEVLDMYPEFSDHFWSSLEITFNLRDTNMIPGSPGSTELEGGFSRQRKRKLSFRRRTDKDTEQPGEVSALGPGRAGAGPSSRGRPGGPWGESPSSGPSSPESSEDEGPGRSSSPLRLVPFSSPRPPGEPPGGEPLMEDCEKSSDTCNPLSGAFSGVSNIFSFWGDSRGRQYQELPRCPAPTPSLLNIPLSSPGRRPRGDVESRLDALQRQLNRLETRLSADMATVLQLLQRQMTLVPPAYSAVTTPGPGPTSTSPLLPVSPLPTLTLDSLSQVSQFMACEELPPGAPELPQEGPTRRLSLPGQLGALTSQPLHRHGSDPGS

Structure (SMILES) | CC50 [1] [µM] | CC50 [2] [nM] | pIC50 [3] | further results
O=C1NCC2c3c(cccc31)CCN2C(=O)C1CCCN1C(=O)c1cc(Cc2n[nH]c(=O)c3ccccc23)ccc1F (stereo not drawn) | > 10 | > 1000 | 7.35 | 
Cc1c(Cc2ccc(F)c(C(=O)N3CCc4cccc5c4C3CNC5=O)c2)n[nH]c(=O)c1C (stereo not drawn) | > 10 | > 1000 | 7.44 | 
COc1ccc(N2CCN(C(=O)CNC(=O)CCN3CCc4cccc5c4C3CNC5=O)CC2)cc1 (stereo not drawn) |  |  | 5.06 | 
O=C(CN1CCc2cccc3c2C1CNC3=O)N[C@H](Cc1ccccc1)C(=O)N1CC=C(c2ccc(F)cc2)CC1 (stereo partly drawn) |  |  | < 5.00 | 
O=C1NCC2c3c(cccc31)CCN2CC(=O)N1CC2CCCNC2C1 (stereo not drawn) |  |  | 5.03 | 
O=C1NCC2c3c(cccc31)CCN2C(=O)c1cc(Cc2n[nH]c(=O)c3ccccc23)ccc1F (stereo not drawn) | > 10 | 96 | 9.51 | fold change (FC) [4]: 10.6; Ratio CC50/IC50 [5]: 300; fold change (FC) [6]: 9.3; inhibition [7]: Active; IC50 [8]: 66.1 nM; inhibition at 5 µM [9]: 17%; bioavailability [10]: 21%; AUC(0-inf) [11]: 1820 ng·h/mL; Tmax [12]: 25.2 min; Cmax [13]: 722 ng/mL; half-life [14]: 104 min; Vd [15]: 4.27 L/kg; clearance [16]: 38 mL/min/kg; Ratio [17]: 2; CC50 [18]: 23.3 nM
O=C1NCC2c3c(cccc31)CCN2C(=O)c1cc(Cc2n[nH]c(=O)c3c2CCCC3)ccc1F (stereo not drawn) | > 10 | 114 | 8.74 | Ratio [19]: 2
O=C1NCC2c3c(cccc31)CCN2C(=O)C1CCN(C(=O)c2cc(Cc3n[nH]c(=O)c4ccccc34)ccc2F)CC1 (stereo not drawn) | > 10 | > 1000 | 8.72 | CC50 [18]: 344 nM
O=C(c1cc(Cc2n[nH]c(=O)c3ccccc23)ccc1F)N1Cc2cccc3c2C(C1)NCC3 (stereo not drawn) | > 10 | 630 | 8.86 | CC50 [18]: 556 nM
O=C(NCC(=O)N1CCc2cccc3c2C1CNC3=O)c1cc(Cc2n[nH]c(=O)c3ccccc23)ccc1F (stereo not drawn) | > 10 | > 1000 | 7.48 | 
O=C1NCC2c3c(cccc31)CCN2CC(=O)N1CCC2CNCC21 (stereo not drawn) |  |  | 5.03 | 
O=C(CCN1CCc2cccc3c2C1CNC3=O)NCC(=O)N1CCN(c2ncccn2)CC1 (stereo not drawn) |  |  | 5.07 | 
O=C1NCC2c3c(cccc31)CCN2CC(=O)N1C[C@H]2CNC[C@H]2C1 (stereo partly drawn) |  |  | 5.06 | 
O=C1CC2c3c(cccc3N1)CCN2C(=O)c1cc(Cc2n[nH]c(=O)c3ccccc23)ccc1F (stereo not drawn) | > 10 | > 10000 | 6.41 | 
COc1ccc(N2CCN(C(=O)CNC(=O)CN3CCc4cccc5c4C3CNC5=O)CC2)cc1 (stereo not drawn) |  |  | 6.52 | 
COc1ccc(N2CCN(C(=O)CNC(=O)CCCN3CCc4cccc5c4C3CNC5=O)CC2)cc1 (stereo not drawn) |  |  | 5.05 | 
O=C(N[C@@H]1C[C@@H](O)c2ccccc21)c1cc(Cc2n[nH]c(=O)c3ccccc23)ccc1F (relative stereo) | 4.26 | 2270 | 9.24 | CC50 [18]: 775 nM
Cc1cc(Cc2ccc(F)c(C(=O)N3CCc4cccc5c4C3CNC5=O)c2)n[nH]c1=O (stereo not drawn) |  |  | 6.68 | 

Structure (SMILES) | CC50 [1] [µM] | CC50 [2] [nM] | pIC50 [3] | further results
O=C(CCN1CCc2cccc3c2C1CNC3=O)NCC(=O)N1CCN(c2ccccc2F)CC1 (stereo not drawn) |  |  | 5.05 | 
NC1CC2c3c(cccc31)CCN2C(=O)c1cc(Cc2n[nH]c(=O)c3ccccc23)ccc1F (stereo not drawn) | > 10 | > 10000 | 7.12 | 
O=C(c1cc(Cc2n[nH]c(=O)c3ccccc23)ccc1F)N1CCc2cccc3c2C1CC3F (stereo not drawn) | > 10 | > 10000 | 9.25 | CC50 [18]: 4300 nM
CN(C(=O)c1cc(Cc2n[nH]c(=O)c3ccccc23)ccc1F)C1CC(=O)c2ccccc21 (stereo not drawn) | > 10 | 4680 | 7.95 | 
O=C(CCN1CCc2cccc3c2C1CNC3=O)NCC(=O)N1CC=C(c2ccc(F)cc2)CC1 (stereo not drawn) |  |  | 5.96 | 
O=C(NC1CC(=O)c2ccccc21)c1cc(Cc2n[nH]c(=O)c3ccccc23)ccc1F (stereo not drawn) | > 10 | > 10000 | 7.08 | 
O=C(NC1CNC(=O)c2ccccc21)c1cc(Cc2n[nH]c(=O)c3ccccc23)ccc1F (stereo not drawn) | > 10 | > 10000 | 7.06 | 
O=C(N[C@@H]1C[C@H](O)c2ccccc21)c1cc(Cc2n[nH]c(=O)c3ccccc23)ccc1F (relative stereo) | 1.49 | 418 | 8.32 | CC50 [18]: 4520 nM
O=C(NC1CNC(=O)c2ccccc21)c1cccc(Cc2n[nH]c(=O)c3ccccc23)c1 (stereo not drawn) | > 10 | > 10000 | 6.84 | 
C[C@@H](NC(=O)CN1CCc2cccc3c2C1CNC3=O)C(=O)N1CC=C(c2ccc(F)cc2)CC1 (stereo partly drawn) |  |  | 6.68 | 
O=C(CN1CCc2cccc3c2C1CNC3=O)N[C@@H](Cc1ccccc1)C(=O)N1CC=C(c2ccc(F)cc2)CC1 (stereo partly drawn) |  |  | 6.31 | 
C[C@H](NC(=O)CN1CCc2cccc3c2C1CNC3=O)C(=O)N1CC=C(c2ccc(F)cc2)CC1 (stereo partly drawn) |  |  | 7.72 | 
O=C(c1cc(Cc2n[nH]c(=O)c3ccccc23)ccc1F)N1CCN(C(=O)C2CC2)CC1 [OLAPARIB] | > 10 | 201 |  | fold change (FC) [4]: 10.4; fold change (FC) [6]: 9.6; CC50 [18]: 43.2 nM
O=C1CC2c3c(cccc31)CCN2C(=O)c1cc(Cc2n[nH]c(=O)c3ccccc23)ccc1F (stereo not drawn) | > 10 | 4.53 | 8.46 | fold change (FC) [4]: 22.2; fold change (FC) [6]: 19.5; inhibition [7]: Active; IC50 [8]: 0.49 nM; inhibition at 5 µM [9]: 34%; F [20]: 10%; AUC [21]: 980 ng·h/mL; Tmax [12]: 26.4 min; Cmax [13]: 116 ng/mL; half-life [14]: 66.6 min; Vd [15]: 4.56 L/kg; CL [22]: 7.67 L/h/kg; Ratio [17]: 160; CC50 [18]: < 0.26 nM; Ratio [19]: 40
O=C(c1cc(Cc2n[nH]c(=O)c3ccccc23)ccc1F)N1CCc2cccc3c2C1CNC3 (stereo not drawn) | > 10 | > 10000 | 6.81 | 
O=C1NCC2c3c(cccc31)CCN2CC(=O)N1CCn2c(nnc2C(F)(F)F)C1 (stereo not drawn) |  |  | < 5.00 | 
O=C(c1cc(Cc2n[nH]c(=O)c3ccccc23)ccc1F)N1CCc2cccc3c2C1CC3O (stereo not drawn) | > 10 | > 10000 | 7.06 | 

Reference: ChEMBL document CHEMBL2321760, “Design, synthesis, and biological evaluation of a series of benzo[de][1,7]naphthyridin-7(8H)-ones bearing a functionalized longer chain appendage as novel PARP1 inhibitors” (J Med Chem, 2013)
